Results from publication PMC4883117 (Fitoterapia, 2015).
Several values for one entry are separate records, joined by “and”; a condition that tells them apart may be missing. Equal values may be shown once. Read-outs that look alike come from different tables or passages of the source.

Tests used:
[1] = tested on: Trypanosoma brucei brucei; test: In vitro antitrypanosomal Alamar Blue assay on T. brucei trypomastigote cultures; assay type: cell-based; settings: for IC50 / IC90: Trypanosoma brucei; for IC50: read-out: Antitrypanosomal activity IC50; for IC90: read-out: Antitrypanosomal activity IC90; for Antitrypanosomal activity IC50 / Antitrypanosomal activity IC90: T. b. brucei, 37 °C, mean ± S.D. of duplicate observations, tested range 0.4–10 μg/mL
Summary of the method: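 T. b. brucei trypomastigotes seeded at 2 × 10^6 cell/mL and exposed to test compound at three concentrations (40–1.6 or […]). Incubated 72 h at 37 °C, then parasite growth read by Alamar Blue. IC50 and IC90 were fitted from dose–response curves and given as mean ± S.D. of duplicate observations. Difluoromethylornithine served as positive control.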

[2] = Cytotoxicity against THP1 cell cultures; assay type: cell-based, human; settings: human, THP1 cells
μ-opioid receptors = μ-opioid receptors (Homo sapiens, UniProt P35372); test: Opioid receptor radioligand binding assay; settings: for Ki: read-out: μ-opioid receptor Ki; for IC50: read-out: μ-opioid receptor binding IC50
μ-opioid receptors, sequence (P35372 whole entry): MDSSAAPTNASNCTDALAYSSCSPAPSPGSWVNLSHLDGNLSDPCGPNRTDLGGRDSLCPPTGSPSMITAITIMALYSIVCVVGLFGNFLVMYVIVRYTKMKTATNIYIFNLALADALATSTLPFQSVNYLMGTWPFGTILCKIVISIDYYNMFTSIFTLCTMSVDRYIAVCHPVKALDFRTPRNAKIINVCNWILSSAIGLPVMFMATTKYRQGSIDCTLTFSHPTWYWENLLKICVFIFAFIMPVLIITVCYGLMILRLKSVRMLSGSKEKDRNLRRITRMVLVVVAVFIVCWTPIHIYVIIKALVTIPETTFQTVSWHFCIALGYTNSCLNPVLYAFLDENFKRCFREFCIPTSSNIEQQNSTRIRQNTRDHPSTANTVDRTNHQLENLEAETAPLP

THP1 cells = test: Cytotoxicity against THP1 cell cultures; assay type: cell-based, human

Row | Molecule | IC50 ([1]; 72 h) [µg/mL] | IC90 ([1]; 72 h) [µg/mL] | IC50 [1] [µM] | IC90 [1] [µM] | IC50 [2] [µg/mL] | radio ligand displacement in μ-opioid receptor binding assay (μ-opioid receptors) [%] | Ki (μ-opioid receptors) | IC50 (μ-opioid receptors) [µM] | Antitrypanosomal activity IC50 ([1]; 72 h) [µg/mL] | Antitrypanosomal activity IC90 ([1]; 72 h) [µg/mL] | THP1 cell toxicity IC50 (THP1 cells) [µg/mL] | antitrypanosomal activity (in words) ([1]; tested concentrations range 0.32–8.23 μM)
1 | NCCCC(N)(C(=O)O)C(F)F (stereo not drawn) [DFMO, difluoromethylornithine, reference compound] | 2.38 | 5.28 | 13.1 | 29 | > 10 |  |  |  |  |  |  | 
2 | Heinsiagenin A 3-O-[α-L-rhamnopyranosyl-(1→2)-β-D-glucopyranosyl-(1→2)]-β-D-glucopyranoside [Compound 1] |  |  |  |  |  | 65.9 | 9.94 µM | 19.9 | 9.13 | 11.05 | >10 | 
3 | 2α-Hydroxyheinsiagenin A 3-O-[β-D-glucopyranosyl-(1→2)]-[β-D-glucopyranosyl]-(1→4)]-β-D-glucopyranoside [Compound 4] |  |  |  |  |  |  |  |  | 3.04 | 4.64 | >10 | 
4 | Heinsiagenin A 3-O-[α-L-rhamnopyranosyl-(1→2)-β-D-glucopyranosyl-(1→2)]-[β-D-glucopyranosyl-(1→4)]-β-D-glucopyranoside [Compound 2] |  |  |  |  |  | 61.0 | 0.872 µM and 0.87 µM | 1.74 | 3.08 | 4.27 | >10 | 
5 | 2α-Hydroxyheinsiagenin A 3-O-[α-L-rhamnopyranosyl-(1→2)-β-D-glucopyranosyl-(1→2)]-β-D-glucopyranoside [Compound 3] |  |  |  |  |  |  |  |  | 2.75 | 3.53 | >10 | 
6 | C/C(=C\C=C\[C@@H](C)[C@H]1CC[C@@]2(C)C3=C(CC[C@]12CO)[C@@]1(C)CC[C@H](O[C@@H]2O[C@H](CO)[C@@H](O[C@@H]4O[C@H](CO)[C@@H](O)[C@H](O)[C@H]4O)[C@H](O)[C@H]2O[C@@H]2O[C@H](CO)[C@@H](O)[C@H](O)[C@H]2O[C@@H]2O[C@@H](C)[C@H](O)[C@@H](O)[C@H]2O)C(C)(C)[C@@H]1CC3)C(=O)N[C@@H]1C(=O)O[C@H](C)[C@@H]1C [Compound 5, N-(2S, 3R, 4R-3-methyl-4-pentanolid-2-yl)-18-hydroxylanosta-8 (9), 22E, 24E-trien-27-amide-3-O-[α-L-rhamnopyranosyl-(1→2)-O-β-D-glucopyranosyl-(1→2)]-[β-D-glucopyranosyl-(1→4)]-β-D-glucopyranoside] |  |  |  |  |  |  |  |  | >10 | >10 | >10 | no antitrypanosomal activity
